Laboratory results as given in ChEMBL document CHEMBL1149392, “PTP-1B inhibitors: cyclopenta[d][1,2]-oxazine derivatives” (Bioorg Med Chem Lett, 2006).

How the values were obtained:
[1] = target: T1, M-phase inducer phosphatase 1 (Homo sapiens, UniProt P30304); assay: Inhibitory activity against cdc25A phosphatase
T1 sequence (P30304 whole entry): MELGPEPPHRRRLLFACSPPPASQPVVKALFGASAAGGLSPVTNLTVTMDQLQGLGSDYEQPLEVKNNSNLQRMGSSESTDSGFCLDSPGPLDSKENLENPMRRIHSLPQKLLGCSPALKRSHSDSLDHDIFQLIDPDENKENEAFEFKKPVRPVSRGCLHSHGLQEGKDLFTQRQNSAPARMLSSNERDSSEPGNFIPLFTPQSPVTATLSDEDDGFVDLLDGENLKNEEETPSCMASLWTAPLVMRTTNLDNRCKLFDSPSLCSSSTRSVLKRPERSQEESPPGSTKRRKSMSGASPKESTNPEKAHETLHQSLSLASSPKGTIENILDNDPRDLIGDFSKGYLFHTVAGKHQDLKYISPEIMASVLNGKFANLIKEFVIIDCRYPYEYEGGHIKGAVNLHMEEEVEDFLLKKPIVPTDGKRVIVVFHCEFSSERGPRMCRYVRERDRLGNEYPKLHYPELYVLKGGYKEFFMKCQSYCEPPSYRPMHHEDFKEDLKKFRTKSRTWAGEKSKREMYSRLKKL
Outline: (§1)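 Selectivity panel of nine phosphatases, each assayed with fluorescein diphosphate at the same concentration as in the PTP-1B assay (20 μM). IC50 values (μM) reported.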

[2] = target: Receptor-type tyrosine-protein phosphatase F (Homo sapiens, UniProt P10586); assay: Inhibitory activity against LAR protein tyrosine phosphatase; outline: as §1
Sequence of Receptor-type tyrosine-protein phosphatase F (P10586 whole entry): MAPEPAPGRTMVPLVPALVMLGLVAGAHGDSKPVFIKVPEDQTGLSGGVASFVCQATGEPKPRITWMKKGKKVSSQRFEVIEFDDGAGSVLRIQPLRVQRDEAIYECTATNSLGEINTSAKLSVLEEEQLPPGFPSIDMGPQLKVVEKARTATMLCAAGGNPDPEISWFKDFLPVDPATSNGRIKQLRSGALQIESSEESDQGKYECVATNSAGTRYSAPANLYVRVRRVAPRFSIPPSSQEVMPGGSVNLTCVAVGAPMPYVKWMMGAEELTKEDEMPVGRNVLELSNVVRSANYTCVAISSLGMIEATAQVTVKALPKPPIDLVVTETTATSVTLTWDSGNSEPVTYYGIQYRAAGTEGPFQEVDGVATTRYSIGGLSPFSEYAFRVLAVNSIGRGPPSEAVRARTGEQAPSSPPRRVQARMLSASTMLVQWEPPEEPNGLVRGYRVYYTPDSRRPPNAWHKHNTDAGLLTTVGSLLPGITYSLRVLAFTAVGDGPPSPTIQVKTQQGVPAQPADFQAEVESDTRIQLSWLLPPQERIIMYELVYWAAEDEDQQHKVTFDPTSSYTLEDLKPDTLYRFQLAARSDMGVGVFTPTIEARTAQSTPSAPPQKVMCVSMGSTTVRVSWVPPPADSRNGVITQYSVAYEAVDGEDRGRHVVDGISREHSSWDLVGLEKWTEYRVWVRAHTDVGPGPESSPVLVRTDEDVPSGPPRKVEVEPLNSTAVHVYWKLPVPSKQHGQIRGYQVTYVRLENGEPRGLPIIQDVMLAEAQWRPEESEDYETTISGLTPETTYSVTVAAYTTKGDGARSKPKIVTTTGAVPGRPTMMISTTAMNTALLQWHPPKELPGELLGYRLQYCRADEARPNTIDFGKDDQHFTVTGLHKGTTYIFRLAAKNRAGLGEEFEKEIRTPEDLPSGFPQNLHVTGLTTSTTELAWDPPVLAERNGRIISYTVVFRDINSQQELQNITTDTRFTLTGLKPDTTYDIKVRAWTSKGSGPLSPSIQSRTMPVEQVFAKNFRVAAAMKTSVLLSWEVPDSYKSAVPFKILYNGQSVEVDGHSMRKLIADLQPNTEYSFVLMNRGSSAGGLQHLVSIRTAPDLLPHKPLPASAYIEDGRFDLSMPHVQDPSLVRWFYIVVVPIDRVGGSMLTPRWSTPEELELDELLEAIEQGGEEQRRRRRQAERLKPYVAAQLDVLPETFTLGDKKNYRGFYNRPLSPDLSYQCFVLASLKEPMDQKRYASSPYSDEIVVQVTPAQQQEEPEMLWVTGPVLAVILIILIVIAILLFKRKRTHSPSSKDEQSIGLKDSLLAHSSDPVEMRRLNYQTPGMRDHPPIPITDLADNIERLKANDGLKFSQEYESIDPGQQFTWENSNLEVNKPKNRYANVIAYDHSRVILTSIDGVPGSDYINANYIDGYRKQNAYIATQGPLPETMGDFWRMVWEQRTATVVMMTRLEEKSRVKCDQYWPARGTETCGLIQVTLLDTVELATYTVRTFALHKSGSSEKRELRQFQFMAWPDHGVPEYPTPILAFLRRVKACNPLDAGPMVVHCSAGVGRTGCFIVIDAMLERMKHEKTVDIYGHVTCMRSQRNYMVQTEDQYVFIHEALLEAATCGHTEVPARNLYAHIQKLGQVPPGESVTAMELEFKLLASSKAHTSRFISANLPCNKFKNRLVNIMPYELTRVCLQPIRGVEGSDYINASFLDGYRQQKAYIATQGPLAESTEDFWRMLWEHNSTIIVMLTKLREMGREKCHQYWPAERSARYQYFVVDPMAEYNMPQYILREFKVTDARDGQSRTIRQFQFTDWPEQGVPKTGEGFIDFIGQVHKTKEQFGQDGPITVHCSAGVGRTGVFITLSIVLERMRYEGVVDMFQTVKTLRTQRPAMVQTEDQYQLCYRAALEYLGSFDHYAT

[3] = target: Tyrosine-protein phosphatase YopH (Yersinia enterocolitica, UniProt P15273); assay: Inhibitory activity against YOP protein tyrosine phosphatase
Sequence of Tyrosine-protein phosphatase YopH (P15273 whole entry): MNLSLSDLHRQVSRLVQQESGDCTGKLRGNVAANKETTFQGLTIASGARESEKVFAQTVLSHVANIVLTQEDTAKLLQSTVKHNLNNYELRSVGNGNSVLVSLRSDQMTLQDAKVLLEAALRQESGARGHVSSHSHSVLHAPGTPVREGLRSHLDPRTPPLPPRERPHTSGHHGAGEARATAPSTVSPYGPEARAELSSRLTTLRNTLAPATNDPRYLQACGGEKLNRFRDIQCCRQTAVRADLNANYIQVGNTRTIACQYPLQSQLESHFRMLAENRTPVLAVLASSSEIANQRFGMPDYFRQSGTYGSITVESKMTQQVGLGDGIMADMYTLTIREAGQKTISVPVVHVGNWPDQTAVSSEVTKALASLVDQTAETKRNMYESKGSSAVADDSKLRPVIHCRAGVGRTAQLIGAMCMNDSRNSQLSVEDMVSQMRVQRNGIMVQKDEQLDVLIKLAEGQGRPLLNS
Outline: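 Counter-screen against Yop phosphatase within a nine-phosphatase selectivity panel. Fluorescein diphosphate substrate at 20 μM, the same level as in the PTP-1B assay. Potency is reported as IC50 (μM).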

[4] = target: T2, Receptor-type tyrosine-protein phosphatase C (Homo sapiens, UniProt P08575); assay: Inhibitory activity against CD45 phosphatase; outline: as §1
T2 sequence (P08575 whole entry): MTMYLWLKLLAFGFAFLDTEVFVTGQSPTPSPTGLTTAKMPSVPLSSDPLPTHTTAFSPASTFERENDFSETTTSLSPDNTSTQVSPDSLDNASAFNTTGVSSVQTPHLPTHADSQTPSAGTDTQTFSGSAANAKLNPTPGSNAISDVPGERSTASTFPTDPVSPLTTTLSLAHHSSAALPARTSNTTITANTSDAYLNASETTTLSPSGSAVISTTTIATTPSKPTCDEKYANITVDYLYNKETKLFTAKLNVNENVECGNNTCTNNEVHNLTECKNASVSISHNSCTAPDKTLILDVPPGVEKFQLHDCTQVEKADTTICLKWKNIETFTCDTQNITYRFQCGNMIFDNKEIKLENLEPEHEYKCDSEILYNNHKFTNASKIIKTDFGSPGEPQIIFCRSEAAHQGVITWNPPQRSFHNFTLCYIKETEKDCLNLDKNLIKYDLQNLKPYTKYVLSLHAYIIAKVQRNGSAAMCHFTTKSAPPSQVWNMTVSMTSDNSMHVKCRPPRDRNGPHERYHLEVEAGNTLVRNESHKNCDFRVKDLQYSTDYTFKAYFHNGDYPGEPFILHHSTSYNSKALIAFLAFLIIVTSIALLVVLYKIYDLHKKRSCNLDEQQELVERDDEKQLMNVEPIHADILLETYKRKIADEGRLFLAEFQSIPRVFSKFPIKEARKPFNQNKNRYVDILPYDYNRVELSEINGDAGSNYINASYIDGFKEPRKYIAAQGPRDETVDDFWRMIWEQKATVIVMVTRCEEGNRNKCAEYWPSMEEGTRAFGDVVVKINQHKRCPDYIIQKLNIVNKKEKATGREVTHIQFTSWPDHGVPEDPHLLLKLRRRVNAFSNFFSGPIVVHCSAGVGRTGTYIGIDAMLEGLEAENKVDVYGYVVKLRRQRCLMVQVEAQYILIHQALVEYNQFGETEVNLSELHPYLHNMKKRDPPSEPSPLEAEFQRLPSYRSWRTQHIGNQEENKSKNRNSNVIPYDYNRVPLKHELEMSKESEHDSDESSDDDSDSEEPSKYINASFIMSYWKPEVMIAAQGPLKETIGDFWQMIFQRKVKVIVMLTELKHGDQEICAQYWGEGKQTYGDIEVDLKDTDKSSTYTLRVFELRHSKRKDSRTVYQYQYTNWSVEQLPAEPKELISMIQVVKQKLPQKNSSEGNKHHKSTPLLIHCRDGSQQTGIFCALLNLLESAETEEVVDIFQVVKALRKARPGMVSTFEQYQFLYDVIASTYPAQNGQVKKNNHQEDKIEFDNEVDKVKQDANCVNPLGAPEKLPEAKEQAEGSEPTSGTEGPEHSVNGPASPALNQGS

[5] = target: T3, M-phase inducer phosphatase 3 (Homo sapiens, UniProt P30307); assay: Inhibitory activity against cdc25C phosphatase; outline: as §1
T3 sequence (P30307 whole entry): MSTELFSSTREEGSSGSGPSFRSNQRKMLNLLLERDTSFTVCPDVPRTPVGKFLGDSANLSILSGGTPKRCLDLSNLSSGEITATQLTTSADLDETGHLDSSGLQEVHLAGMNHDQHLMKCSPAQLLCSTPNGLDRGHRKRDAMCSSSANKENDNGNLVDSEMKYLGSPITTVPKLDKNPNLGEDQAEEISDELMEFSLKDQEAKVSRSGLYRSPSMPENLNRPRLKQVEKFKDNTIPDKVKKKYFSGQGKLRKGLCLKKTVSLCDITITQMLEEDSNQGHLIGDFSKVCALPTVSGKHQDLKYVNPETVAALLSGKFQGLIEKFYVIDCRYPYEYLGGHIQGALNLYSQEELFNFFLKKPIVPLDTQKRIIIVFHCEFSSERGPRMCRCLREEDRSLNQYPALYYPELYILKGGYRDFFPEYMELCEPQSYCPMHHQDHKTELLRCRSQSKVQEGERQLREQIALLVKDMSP

[6] = target: Serine/threonine-protein phosphatase PP1-gamma catalytic subunit (Homo sapiens, UniProt P36873); assay: Inhibitory activity against Protein phosphatase 1; outline: as §1
Sequence of Serine/threonine-protein phosphatase PP1-gamma catalytic subunit (P36873 whole entry): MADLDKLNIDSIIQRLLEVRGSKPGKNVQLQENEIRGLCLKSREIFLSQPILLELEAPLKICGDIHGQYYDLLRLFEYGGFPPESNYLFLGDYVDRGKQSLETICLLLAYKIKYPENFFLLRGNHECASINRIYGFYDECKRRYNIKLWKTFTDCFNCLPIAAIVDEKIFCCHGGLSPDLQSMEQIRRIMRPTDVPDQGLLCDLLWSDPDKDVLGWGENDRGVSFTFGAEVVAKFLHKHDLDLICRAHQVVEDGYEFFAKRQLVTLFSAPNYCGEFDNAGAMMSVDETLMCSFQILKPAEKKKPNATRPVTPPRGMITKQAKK

| SMILES | IC50 [1] | IC50 [2] | IC50 [3] | IC50 [4] | IC50 [5] | IC50 [6] |
| --- | --- | --- | --- | --- | --- | --- |
| NCc1ccc(C(=O)c2ccc3c(-c4ccc(OCC(=O)O)cc4)nocc2-3)cc1 | 10 µM | > 10 µM | 1190 nM | 1230 nM | > 10 µM | 1300 nM |
| COc1ccc(C(=O)c2ccc3c(-c4ccc(OCC(=O)O)cc4)nocc2-3)cc1 | 73.3 µM | 61.7 µM | 5710 nM | 28800 nM | 61.7 µM | 35200 nM |
| CCCCCCCCCCCCCCc1ccc(C(=O)c2ccc3c(-c4ccc(OCC(=O)O)cc4)nocc2-3)cc1 | 1.33 µM | 0.69 µM | 550 nM | 150 nM | 2.27 µM | 220 nM |
